Experimental findings from ChEMBL document CHEMBL1154904 (J Med Chem, 2010) are described below.

Each structure is given as a SMILES string.

Data set [1] can be described thus: in vitro. To be noted: human, Caco-2.
The nature of data set [2]: Oral bioavailability in rat at 10 mg/kg. To be noted: in vivo. The data set is classed as ADME, organism-based. The method in brief: (§1)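 Fasted animals received a single oral dose of 10 mg/kg unless another dose was specified. Half-life was taken from the po profile.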
Data set [3] is described as follows: Cmax in dog at 10 mg/kg, po. Format: ADME, organism-based, Canis lupus familiaris. On the set-up: dose 10 mg/kg, route oral. To be noted: in vivo. Put shortly: (§2)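 Fasted rats or dogs received a single oral dose of 10 mg/kg. Plasma drug levels gave Cmax and oral half-life.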
The nature of data set [4]: Cmax in rat at 10 mg/kg, po. Format: ADME, organism-based. On the set-up: dose 10 mg/kg, route oral. To be noted: in vivo. Put shortly:
as §2

In data set [5] the test system is Rattus norvegicus. In words: Plasma concentration in Sprague-Dawley rat electrical current-induced arterial thrombosis model at 1 mg/kg, iv administered 5 mins before electrical stimulation for 20 mins. Format: ADME, organism-based. On the set-up: dose 1 mg/kg, route intravenous. To be noted: in vivo. Put shortly: (§3)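 Anesthetized rats with a carotid Doppler flow probe received 10% solutol vehicle or compound (0.03–1.0 mg/kg) by slow left jugular infusion over 20 min at 0.05 mL/min. Electrical stimulation of the carotid began 5 min into the infusion and lasted 5 min. Occlusion was followed for 30 min; plasma drug levels were related to aPTT.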

Data set [6] can be described thus: Plasma concentration in mongrel dog arterio-venous shunt model of thrombosis at 3 mg/kg, po after 1 hr. Format: ADME, organism-based, Canis lupus familiaris. On the set-up: dose 3 mg/kg, route oral. Put shortly: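 Adult mongrel dogs of either sex (13.2–14.5 kg) were dosed orally at 3 mg/kg. After a 1 h observation period they were anesthetized with pentobarbital (35 mg/kg iv). Plasma taken at the 1 h time point was assayed for drug concentration and aPTT.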

Data set [7] is described as follows: Oral bioavailability in dog at 10 mg/kg, po. To be noted: in vivo. The data set is classed as ADME, organism-based, Canis lupus familiaris. The method in brief:
as §1

Data set [8] deals with Rattus norvegicus. Description: Plasma concentration in Sprague-Dawley rat electrical current-induced arterial thrombosis model at 0.3 mg/kg, iv administered 5 mins before electrical stimulation for 20 mins. To be noted: in vivo. Format: ADME, organism-based. On the set-up: dose 0.3 mg/kg, route intravenous. The method in brief:
as §3

A short description of data set [9]: in vitro. To be noted: human, Caco-2. This is another data set of the same source.
A short description of data set [10]: Plasma concentration in Sprague-Dawley rat deep vein thrombosis model at 0.1 mg/kg, iv administered for 45 mins measured after 30 mins post dose. Format: ADME, organism-based. On the set-up: dose 0.1 mg/kg, route intravenous. The method in brief: (§4)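 Rats received vehicle (solutol 10% and D5W) or compound by jugular vein infusion over 45 min at 0.04 mL/min, to total cumulative doses of 0.1, 0.3 or 1.0 mg/kg. Thrombus formation in the vena cava began at 30 min of infusion. Blood was drawn from a carotid catheter at the end of the experiment for coagulation times and plasma drug concentration.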

Data set [11] in a line: Plasma concentration in Sprague-Dawley rat deep vein thrombosis model at 10 mg/kg, po measured after 70 mins post. Format: ADME, organism-based. On the set-up: dose 10 mg/kg, route oral. The method in brief:
(§5)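 For oral dosing, compound at 10, 30 or 50 mg/kg was solubilized in 0.5% methocel (5 mL/kg) and given by oral dosing tube. Rats were anesthetized 45 min after dosing, followed by the venous thrombus procedure. Blood was sampled at study termination for plasma drug concentration and coagulation times.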

A short description of data set [12]: Cmax in rat at 30 mg/kg, po. Format: ADME, organism-based. On the set-up: dose 30 mg/kg, route oral. To be noted: in vivo. Put shortly: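 Rats were fasted and given a single oral dose of 30 mg/kg. Cmax was taken from plasma drug concentrations.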
The nature of data set [13]: Plasma concentration in Sprague-Dawley rat deep vein thrombosis model at 30 mg/kg, po measured after 70 mins post. The data set is classed as ADME, organism-based. On the set-up: dose 30 mg/kg, route oral. Put shortly: as §5
Data set [14] in a line: Plasma concentration in Sprague-Dawley rat deep vein thrombosis model at 50 mg/kg, po measured after 70 mins post. The data set is classed as ADME, organism-based. On the set-up: dose 50 mg/kg, route oral. Put shortly: as §5
Data set [15] can be described thus: Plasma concentration in Sprague-Dawley rat deep vein thrombosis model at 0.3 mg/kg, iv administered for 45 mins measured after 30 mins post dose. On the set-up: dose 0.3 mg/kg, route intravenous. The data set is classed as ADME, organism-based. Put shortly: as §4
Data set [16] is described as follows: Tmax in healthy human at 4 to 500 mg po. To be noted: in vivo.
A short description of data set [17]: Plasma concentration in Sprague-Dawley rat deep vein thrombosis model at 1 mg/kg, iv administered for 45 mins measured after 30 mins post dose. The data set is classed as ADME, organism-based. On the set-up: dose 1 mg/kg, route intravenous. The method in brief:
as §4

Data set [18] in a line: Apparent volume of distribution with respect to bioavailability in healthy human at 100 to 500 […]. Format: ADME, organism-based. To be noted: in vivo, in the assay text read “100 to 500 mg” for “100 to 500 mg/kg”, read-out: Vc/F. Put shortly: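 Double-blind, placebo-controlled single oral solution doses (4–500 mg) in healthy fasted (≥10 h) males: six drug and two placebo subjects per cohort, given with 200 mL water. Venous blood was taken predose and at 0.5–48 h for plasma levels. aPTT was recorded in seconds and as a ratio to individual −1 h baseline.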

For orientation: Papp B→A means the apparent permeability from the basolateral to the apical side of a cell layer. Broadly, the Cmax is the highest concentration seen after dosing. What is called Papp A→B is how fast a substance crosses the layer from the apical side. A low value points to slow passage. With `N#Cc1cnc(NCC(F)(F)c2ccccc2)c(=O)n1CC(=O)NCCON=C(N)N`, the Papp B→A in “in vitro [1]” turned out to be 2.26 ×10⁻⁶ cm/s. Further, the bioavailability in data set [2] is 11%; in data set [7] it was 57%. In addition, the values for the Cmax in data set [3] and in data set [4] were 3.3 µM and 200 nM, respectively. For the same compound, the results for the concentration with Rattus norvegicus [5] and in the data set on Rattus norvegicus [8] were 380 nM and 85 nM, respectively. Besides, in [6], the concentration at 1 h is 480 nM. Besides, the Papp A→B in the data set “in vitro [9]” came to 0.5 ×10⁻⁶ cm/s.
For `Cc1cnc(NCCc2ccc(F)c(F)c2)c(=O)n1CC(=O)NCCONC(=N)N`, the Papp B→A in the data set “in vitro [1]” stood at 1.84 ×10⁻⁶ cm/s. In the data set “in vitro [9]”, this compound came in with a Papp A→B of 0.92 ×10⁻⁶ cm/s.
`N=C(N)NOCCNC(=O)Cn1c(Cl)cnc(NCC(F)(F)c2ccccc2)c1=O`: in “in vitro [1]”, the Papp B→A came to 3.04 ×10⁻⁶ cm/s. In addition, the bioavailability in data set [2] stood at 9%; in data set [7], 60%. For the same compound, the values for the Cmax in data set [3] and in data set [4] were 1.6 µM and 200 nM, respectively. The compound further returned an apical-to-basolateral permeability (Papp A→B) in “in vitro [9]” of 0.5 ×10⁻⁶ cm/s.
As for `Cc1cnc(NCCc2ccc(F)cc2F)c(=O)n1CC(=O)NCCONC(=N)N`, the Papp B→A in “in vitro [1]” stood at 1.91 ×10⁻⁶ cm/s. Further, the Papp A→B in “in vitro [9]” came to 0.5 ×10⁻⁶ cm/s.
By Tmax is commonly meant the time from dosing to the highest level. For `Cc1cnc(NCC(F)(F)c2ccccc2)c(=O)n1CC(=O)NCCONC(=N)N`, the Papp B→A in the data set “in vitro [1]” turned out to be 6.45 ×10⁻⁶ cm/s. The figures for the bioavailability in data set [2] and in data set [7] were 23% and 103%, respectively. In addition, the concentration at 0.5 h in data set [10] was found to be 310 nM; in [15] it was 540 nM; in [17], 800 nM. Moreover, the Cmax in data set [3] is 5.7 µM; in [12], 3.3 µM. Also, the concentration at 70 min in data set [11] amounted to 100 nM; in data set [13], 760 nM; in data set [14], 730 nM. In addition, the concentration with Rattus norvegicus [5] stood at 310 nM; in the data set with Rattus norvegicus [8], 120 nM. The compound also showed a concentration at 1 h in [6] of 870 nM. The compound also returned a Papp A→B in “in vitro [9]” of 1.37 ×10⁻⁶ cm/s. Besides, the Tmax in data set [16] came out at 1.25 h. The Vd/F in [18] came to 530 L.
With `Cc1cnc(NCCc2ccc3c(c2)CCC3)c(=O)n1CC(=O)NCCONC(=N)N`, in “in vitro [1]”, the Papp B→A is 4.29 ×10⁻⁶ cm/s. In “in vitro [9]”, the Papp A→B is 0.67 ×10⁻⁶ cm/s.
For `Cc1cnc(NCC(c2ccccc2)c2ccccc2)c(=O)n1CC(=O)NCCONC(=N)N`, in that order: 13 ×10⁻⁶ cm/s and 0.14 ×10⁻⁶ cm/s.
Turning to `Cc1cnc(NCCc2ccc(F)cc2)c(=O)n1CC(=O)NCCONC(=N)N`, in the data set “in vitro [1]”, the Papp B→A was 1.48 ×10⁻⁶ cm/s. Further, the Papp A→B in the data set “in vitro [9]” was 0.55 ×10⁻⁶ cm/s.
In “in vitro [1]”, `Cc1ccc(CCNc2ncc(C)n(CC(=O)N(C)CCON=C(N)N)c2=O)cc1` gave a Papp B→A of 0.6 ×10⁻⁶ cm/s. The compound further displayed a Papp A→B in the data set “in vitro [9]” of 0.27 ×10⁻⁶ cm/s.
In turn, `CCc1ccc(CCNc2ncc(C)n(CC(=O)NCCONC(=N)N)c2=O)cc1` displayed a Papp B→A in the data set “in vitro [1]” of 10.3 ×10⁻⁶ cm/s. Further, in “in vitro [9]”, the Papp A→B amounted to 0.29 ×10⁻⁶ cm/s.
Regarding `Cc1cnc(NCCc2cccc3ccccc23)c(=O)n1CC(=O)NCCON=C(N)N`, in the data set “in vitro [1]”, the Papp B→A was found to be 11.8 ×10⁻⁶ cm/s. For the same compound, the apparent permeability from apical to basolateral (Papp A→B) in “in vitro [9]” came to 0.32 ×10⁻⁶ cm/s.
